# In ChEMBL document CHEMBL4689842, “EUbOPEN Chemogenomics Library wave 1” (2021):
# What was measured:
# Type in all cases: toxicity, cell-based
# HEK-293T = experiment: Incucyte cell viability with HEK293T; details: human, 10 µM, compound concentration 10 uM; further: filed as whole numbers so only -1 and 0 and 1 occur
# U2OS = experiment: Incucyte cell viability with U2OS; details: human, 10 µM, compound concentration 10 uM; further: filed as whole numbers so only -1 and 0 and 1 occur
# Fibroblast = experiment: Multiplex assay against human fibroblast
# In short: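 Compound was added to live cells that had been stained at seeding with Hoechst33342, BioTracker Green Microtubule Cytoskeleton Dye, MitoTracker Red and Annexin V Alexa Fluor 680, and imaging followed on a CQ1 microscope at 37°C and 5% CO2. CellPathfinder machine-learning gating divided cells into Hoechst high-intensity objects or normal cells, normal cells into healthy, pyknosed or fragmented nuclei, and pyknosed cells into mitotic or apoptotic. Tubulin, mitochondrial-mass and membrane-permeability phenotypes are per cents of healthy-nucleus cells.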
# [1] = 6 h, replicate number 1, timepoint 6 hours
# [2] = 12 h, replicate number 1, timepoint 12 hours
# [3] = 18 h, replicate number 1, timepoint 18 hours
# [4] = 24 h, replicate number 1, timepoint 24 hours
# [5] = 12 h, 1 µM, compound concentration 1 uM, replicate 1
# [6] = 12 h, 1 µM, compound concentration 1 uM, replicate 2
# [7] = 12 h, 10 µM, compound concentration 10 uM, replicate 1
# [8] = 12 h, 10 µM, compound concentration 10 uM, replicate 2
# [9] = 24 h, 1 µM, compound concentration 1 uM, replicate 1
# [10] = 24 h, 1 µM, compound concentration 1 uM, replicate 2
# [11] = 24 h, 10 µM, compound concentration 10 uM, replicate 1
# [12] = 24 h, 10 µM, compound concentration 10 uM, replicate 2
smiles,measurement,setting,value
CN(C)CCOc1ccc(-c2nc(-c3ccncc3)c(-c3ccc4c(c3)CC/C4=N\O)[nH]2)cc1 [SB590885],Growth Rate,"HEK-293T; 0 h, replicate number 1, timepoint 0 hours",1
same,Growth Rate,HEK-293T; [1],0
same,Growth Rate,HEK-293T; [2],0
same,Growth Rate,HEK-293T; [3],0
same,Growth Rate,HEK-293T; [4],0
same,Growth Rate,"U2OS; 0 h, replicate number 2, timepoint 0 hours",1
same,Growth Rate,U2OS; [1],0
same,Growth Rate,U2OS; [2],0
same,Growth Rate,U2OS; [3],0
same,Growth Rate,U2OS; [4],0
same,Population Apoptotic (%),Fibroblast; [5],86%
same,Population Fragmented Nuclei (%),Fibroblast; [5],40%
same,Population Healthy Nuclei (%),Fibroblast; [5],29%
same,Population Hoechst High Intensity Objects (%),Fibroblast; [5],31%
same,Population Membrane Permeable-Phenotype (%),Fibroblast; [5],4%
same,Population Mitochondria Different-Phenotype (%),Fibroblast; [5],1%
same,Population Mitotic Cells (%),Fibroblast; [5],13%
same,Population Normal (%),Fibroblast; [5],68%
same,Population Pyknosed Nuclei (%),Fibroblast; [5],30%
same,Population Tubulin-Different-Phenotype (%),Fibroblast; [5],12%
same,Total Cell Count,Fibroblast; [5],562
same,Population Apoptotic (%),Fibroblast; [6],87%
same,Population Fragmented Nuclei (%),Fibroblast; [6],44%
same,Population Healthy Nuclei (%),Fibroblast; [6],3%
same,Population Hoechst High Intensity Objects (%),Fibroblast; [6],32%
same,Population Membrane Permeable-Phenotype (%),Fibroblast; [6],10%
same,Population Mitochondria Different-Phenotype (%),Fibroblast; [6],5%
same,Population Mitotic Cells (%),Fibroblast; [6],12%
same,Population Normal (%),Fibroblast; [6],67%
same,Population Pyknosed Nuclei (%),Fibroblast; [6],52%
same,Population Tubulin-Different-Phenotype (%),Fibroblast; [6],42%
same,Total Cell Count,Fibroblast; [6],833
same,Population Apoptotic (%),Fibroblast; [7],84%
same,Population Fragmented Nuclei (%),Fibroblast; [7],38%
same,Population Healthy Nuclei (%),Fibroblast; [7],48%
same,Population Hoechst High Intensity Objects (%),Fibroblast; [7],14%
same,Population Membrane Permeable-Phenotype (%),Fibroblast; [7],4%
same,Population Mitochondria Different-Phenotype (%),Fibroblast; [7],5%
same,Population Mitotic Cells (%),Fibroblast; [7],15%
same,Population Normal (%),Fibroblast; [7],85%
same,Population Pyknosed Nuclei (%),Fibroblast; [7],12%
same,Population Tubulin-Different-Phenotype (%),Fibroblast; [7],13%
same,Total Cell Count,Fibroblast; [7],245
same,Population Apoptotic (%),Fibroblast; [8],100%
same,Population Fragmented Nuclei (%),Fibroblast; [8],69%
same,Population Healthy Nuclei (%),Fibroblast; [8],28%
same,Population Hoechst High Intensity Objects (%),Fibroblast; [8],50%
same,Population Membrane Permeable-Phenotype (%),Fibroblast; [8],11%
same,Population Mitochondria Different-Phenotype (%),Fibroblast; [8],16%
same,Population Mitotic Cells (%),Fibroblast; [8],0%
same,Population Normal (%),Fibroblast; [8],49%
same,Population Pyknosed Nuclei (%),Fibroblast; [8],1%
same,Population Tubulin-Different-Phenotype (%),Fibroblast; [8],22%
same,Total Cell Count,Fibroblast; [8],128
same,Population Apoptotic (%),Fibroblast; [9],88%
same,Population Fragmented Nuclei (%),Fibroblast; [9],50%
same,Population Healthy Nuclei (%),Fibroblast; [9],40%
same,Population Hoechst High Intensity Objects (%),Fibroblast; [9],43%
same,Population Membrane Permeable-Phenotype (%),Fibroblast; [9],1%
same,Population Mitochondria Different-Phenotype (%),Fibroblast; [9],0%
same,Population Mitotic Cells (%),Fibroblast; [9],11%
same,Population Normal (%),Fibroblast; [9],56%
same,Population Pyknosed Nuclei (%),Fibroblast; [9],8%
same,Population Tubulin-Different-Phenotype (%),Fibroblast; [9],5%
same,Total Cell Count,Fibroblast; [9],552
same,Population Apoptotic (%),Fibroblast; [10],90%
same,Population Fragmented Nuclei (%),Fibroblast; [10],36%
same,Population Healthy Nuclei (%),Fibroblast; [10],3%
same,Population Hoechst High Intensity Objects (%),Fibroblast; [10],35%
same,Population Membrane Permeable-Phenotype (%),Fibroblast; [10],20%
same,Population Mitochondria Different-Phenotype (%),Fibroblast; [10],5%
same,Population Mitotic Cells (%),Fibroblast; [10],9%
same,Population Normal (%),Fibroblast; [10],64%
same,Population Pyknosed Nuclei (%),Fibroblast; [10],59%
same,Population Tubulin-Different-Phenotype (%),Fibroblast; [10],25%
same,Total Cell Count,Fibroblast; [10],821
same,Population Apoptotic (%),Fibroblast; [11],67%
same,Population Fragmented Nuclei (%),Fibroblast; [11],35%
same,Population Healthy Nuclei (%),Fibroblast; [11],51%
same,Population Hoechst High Intensity Objects (%),Fibroblast; [11],14%
same,Population Membrane Permeable-Phenotype (%),Fibroblast; [11],6%
same,Population Mitochondria Different-Phenotype (%),Fibroblast; [11],3%
same,Population Mitotic Cells (%),Fibroblast; [11],32%
same,Population Normal (%),Fibroblast; [11],85%
same,Population Pyknosed Nuclei (%),Fibroblast; [11],13%
same,Population Tubulin-Different-Phenotype (%),Fibroblast; [11],9%
same,Total Cell Count,Fibroblast; [11],299
same,Population Apoptotic (%),Fibroblast; [12],100%
same,Population Fragmented Nuclei (%),Fibroblast; [12],70%
same,Population Healthy Nuclei (%),Fibroblast; [12],28%
same,Population Hoechst High Intensity Objects (%),Fibroblast; [12],53%
same,Population Membrane Permeable-Phenotype (%),Fibroblast; [12],31%
same,Population Mitochondria Different-Phenotype (%),Fibroblast; [12],18%
same,Population Mitotic Cells (%),Fibroblast; [12],0%
same,Population Normal (%),Fibroblast; [12],46%
same,Population Pyknosed Nuclei (%),Fibroblast; [12],1%
same,Population Tubulin-Different-Phenotype (%),Fibroblast; [12],37%
same,Total Cell Count,Fibroblast; [12],122
